Measured values taken from ChEMBL document CHEMBL1143864, “Design and synthesis of potent antileishmanial cycloalkylidene-substituted ether phospholipid derivatives” (J Med Chem, 2008).

Legend:
THP-1 [1] = assay: Cytotoxicity against human THP1 cells after 72 hrs; type: cell-based; details: THP-1, 72 h
Leishmania donovani = assay: Antileishmanial activity against Leishmania donovani MHOM/IN/80/DD8/LEM703 promastigotes
[2] = Toxicity in human erythrocytes assessed as hemolysis; type: cell-based, Erythrocyte
Method in brief: (§1)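 Washed erythrocytes from EDTA blood of healthy volunteers mixed 1:1 with compound in PBS (100 to 6.25 µM), 1 h at 37 °C. After centrifugation, supernatant absorbance read at 550 nm (reference 625 nm). Hemolysis % = (A − A0)/(Amax − A0) × 100, with PBS background and water as 100% lysis.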

Leishmania infantum [3] = assay: Antileishmanial activity against Leishmania infantum MHOM/TN/80/IPT1/LEM235 promastigotes; type: functional, organism-based
Method in brief: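 Promastigotes grown in RPMI 1640 with 10% FCS, L-glutamine and antibiotics at 26 °C. Compounds, 65 mM stock in DMSO/ethanol 50/50, diluted 5-fold in medium (100 to 0.8 µM). Culture at 2 × 10^6 cells/mL mixed 1:1 with compound, 72 h at 26 °C. PI/SYBR-14 live/dead staining, flow cytometry, ≥10 000 cells; IC50 per Hills et al.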

Leishmania infantum [4] = assay: Antileishmanial activity against Leishmania infantum MHOM/TN/80/IPT1/LEM235 intracellular amastigotes; type: functional, organism-based
Method in brief: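 THP-1 cells differentiated with retinoic acid for 3 days, infected with L. infantum promastigotes (1:4, 37 °C, 5% CO2) overnight. Free parasites removed on Histopaque 1077. Infected cells at 4 × 10^5 cells/mL mixed 1:1 with compound, 72 h at 37 °C/5% CO2. Percent infected cells counted by Giemsa microscopy; IC50 as for promastigotes.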

[5] = Toxicity in human erythrocytes assessed as hemolysis at 500 uM; type: cell-based, Erythrocyte; details: read-out: Activity
[6] = Toxicity in human erythrocytes assessed as hemolysis at 100 uM; type: cell-based, Erythrocyte; details: read-out: Activity; method in brief: as §1
[7] = Half life in human; type: ADME, organism-based; details: in vivo
THP-1 [8] = assay: Cytotoxicity against human THP1 cells at 50 uM after 72 hrs; type: cell-based; details: thp-1, 72 h
Method in brief: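 THP-1 monocytes in RPMI 1640/10% FCS at 1 × 10^6 cells/mL incubated 72 h with compound (50 to 1.56 µM). Dual PI/SYBR-14 staining; alive/dead ratio by flow cytometry, excitation 488 nm, read at 545 and 645 nm. At least 10 000 cells per sample, each staining experiment repeated thrice.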

SMILES | IC50 (THP-1 [1]) [µM] | IC50 (Leishmania donovani) [µM] | HC50 [2] [µM] | IC50 (Leishmania infantum [3]) [µM] | IC50 (Leishmania infantum [4]) [µM] | hemolysis at 500 µM [5] [%] | hemolysis at 100 µM [6] [%] | half-life [7] [h] | Activity (THP-1 [8])
C[N+](C)(C)[C@H]1CCCC[C@@H]1OP(=O)([O-])OCCCCC=C1CCCCCCCCCCCCCC1 (relative stereo) | 88.5 | 6 | 76.7 | > 100 | 1.6 | 100 | 60.7 | – | –
CCCCCCCCCCCCCCCCOP(=O)([O-])OCC[N+](C)(C)C [MILTEFOSINE] | 28.6 | 8.7 | – | 23.9 | 6.7 | 100 | 96.1 | 100 | Toxic
C[N+]1(C)C2CCC1CC(=CCOP(=O)([O-])OCCCCCCCCCCC=C1C3CC4CC(C3)CC1C4)C2 | 147 | 41.6 | 61.3 | > 100 | 9.1 | 100 | 82.3 | – | –
C[N+](C)(C)CCOP(=O)([O-])OCCCCCCCCCCC=C1CCCCCCCCCCCCCC1 | 37.7 | 68.2 | 100 | 100 | 0.75 | 100 | 17.7 | – | –
CCCCCCCCCCCCCCCCOP(=O)([O-])O[C@@H]1CCC[C@H]1[N+](C)(C)C (relative stereo) | 34.1 | 54.3 | 43.1 | > 100 | 3.3 | 100 | 100 | – | –
C[N+](C)(C)CCOP(=O)([O-])OCCCCCC1CCCCCCCCC1 | 363 | < 3.13 | > 100 | 21.7 | 2.2 | 100 | 1.7 | – | –
C[N+](C)(C)[C@@H]1CCCC[C@H]1OP(=O)([O-])OCCCCCCCCCCC=C1C2CC3CC(C2)CC1C3 (relative stereo) | 39.7 | 16.6 | 66.6 | > 100 | 0.8 | 100 | 66.8 | – | –
C[N+]1(CCOP(=O)([O-])OCCCCC=C2CCCCCCCCCCCCCC2)CCOCC1 | 372 | 1.94 | > 100 | 1.8 | 4.4 | 88.3 | 45.4 | – | –
C[N+]1(CCOP(=O)([O-])OCCCCCCCCCCC=C2CCCCCCCCCCCCCC2)CCOCC1 | 36.2 | 41.5 | > 100 | 50.2 | 0.9 | 100 | 16.9 | – | –
C[N+](C)(C)CCOP(=O)([O-])OCCCCC=C1CCCCCCCCCCCCCC1 | 154 | 2.3 | > 100 | 2.2 | 3.8 | 57.4 | 38 | – | –
C[N+](C)(C)[C@@H]1CCCC[C@H]1OP(=O)([O-])OCCCCCCCCCCC=C1CCCCC1 (relative stereo) | 28.7 | 16.1 | 59.8 | > 100 | 1.1 | 100 | 81.6 | – | –
C[N+]1(CCOP(=O)([O-])OCCCCCC2CCCCCCCCCCCCCC2)CCCCC1 | 333 | 1 | > 100 | 2.8 | 1 | 80.8 | 28.7 | – | –
C[N+]1(CCOP(=O)([O-])OCCCCC=C2CCCCCCCCCCCCCC2)CCCCC1 | 272 | 2 | 68.4 | 1.7 | 4.1 | 100 | 71.6 | – | –
C[N+](C)(C)[C@@H]1CCC[C@H]1OP(=O)([O-])OCCCCCCCCCCC=C1CCCCC1 (relative stereo) | 30.7 | 8.6 | 76.3 | > 100 | 1.1 | 100 | 66.4 | – | –
C[N+](C)(C)CCOP(=O)([O-])OCCCCCC1CCCCCCCCCCCCCC1 | > 500 | 0.9 | > 100 | 1.4 | 0.7 | 100 | 8.7 | – | Non-toxic
C[N+](C)(C)[C@@H]1CCC[C@H]1OP(=O)([O-])OCCCCCCCCCCC=C1C2CC3CC(C2)CC1C3 (relative stereo) | 75 | 3.9 | > 100 | 38 | 0.3 | 100 | 30.8 | – | –
C[N+](C)(C)CC#CCOP(=O)([O-])OCCCCCCCCCCC=C1C2CC3CC(C2)CC1C3 | 75 | 41.1 | 100 | 44.3 | 5.2 | 100 | – | – | –
C[N+](C)(C)[C@H]1CCC[C@@H]1OP(=O)([O-])OCCCCC=C1CCCCCCCCCCCCCC1 (relative stereo) | 75.4 | < 3.1 | 44.3 | < 3.1 | 0.2 | 100 | 80.5 | – | –
C[N+](C)(C)CCOP(=O)([O-])OCCCCCCCCCCC=C1CCCCCCCCC1 | 37.9 | 1 | > 100 | 2.9 | 0.11 | 43 | 25.5 | – | –
C[N+]1(CCOP(=O)([O-])OCCCCCC2CCCCCCCCCCCCCC2)CCOCC1 | 244 | 1 | > 100 | 1.9 | 0.4 | 81.1 | 34.8 | – | –
C[N+](C)(C)CCOP(=O)([O-])OCCCCC=C1CCCCCCCCC1 | 349 | < 3.2 | > 100 | 76.8 | 3.3 | 41.8 | 2.1 | – | –
CCCCCCCCCCCCCCCCOP(=O)([O-])O[C@@H]1CCCC[C@H]1[N+](C)(C)C (relative stereo) | 21.3 | 71.9 | > 100 | > 100 | 1.7 | 55.4 | 20.4 | – | –
C[N+]1(CCOP(=O)([O-])OCCCCCCCCCCC=C2CCCCCCCCCCCCCC2)CCCCC1 | 72.6 | 65.9 | > 100 | 84.5 | 3.6 | 51.4 | 36 | – | –
